Assay results: ChEMBL document CHEMBL4342521 (J Med Chem, 2020)
Active and inactive are the calls of the source. The calls are words filed in the database; no cut-off is given here.

Assays:
Histone deacetylase 8 = Histone deacetylase 8 (Homo sapiens, UniProt Q9BY41); assay: Inhibition of recombinant full length human C-terminal His-tagged HDAC8 expressed in baculovirus infected Sf9 cells using Boc-Lys (trifluoroacetyl)-AMC as substrate preincubated for 1 hr followed by substrate addition and measured after 2 hrs by fluorescence based micro plate reader analysis
Outline: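 Recombinant HDAC8 preincubated with test agent at 30 °C for 1 h. Boc-Lys(trifluoroacetyl)-AMC added (final 50 μM), 2 h at 30 °C. Stopped with trypsin/TSA developer for 30 min; fluorescence read at 360/460 nm. Inhibition relative to control wells; IC50 by variable-slope fit.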

Trypsin (Homo sapiens) = Trypsin (Homo sapiens) (UniProt P07477+P07478+P35030); assay: Inhibition of trypsin (unknown origin); assay type: protein assay
HL-60(TB) = assay: Antiproliferative activity against human HL-60(TB) cells assessed as reduction in cell viability after 48 hrs by CellTiter-Blue assay; assay type: functional; conditions: HL-60, 48 h, read-out: LC50 (the source's name)
Outline: (§1)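 Cells grown in RPMI1640 with 10% FBS at 37 °C, 5% CO₂. 5,000–10,000 cells/well were pre-incubated overnight, and a time-zero CellTiter-Blue read was taken. Six 10-fold dilutions (top final 10 μM) were applied for 48 h, followed by 0.125 mg/mL CellTiter-Blue for 2–4 h. Resorufin fluorescence was read at ex 560/em 590 nm. […] Triplicates.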

NCI-H226 = assay: Antiproliferative activity against human NCI-H226 cells assessed as reduction in cell viability after 48 hrs by CellTiter-Blue assay; assay type: functional; conditions: NCI-H226, 48 h, read-out: LC50 (the source's name); outline: as §1
HCT-15 = assay: Antiproliferative activity against human HCT15 cells assessed as reduction in cell viability after 48 hrs by CellTiter-Blue assay; assay type: functional; conditions: HCT-15, 48 h, read-out: LC50 (the source's name); outline: as §1
SW-620 = assay: Antiproliferative activity against human SW620 cells assessed as reduction in cell viability after 48 hrs by CellTiter-Blue assay; assay type: functional; conditions: SW-620, 48 h, read-out: LC50 (the source's name)
Outline: (§2)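 NCI-60 panel lines grown in RPMI1640 with 10% FBS at 37 °C, 5% CO₂. Seeded at 5,000–10,000 cells/well and pre-incubated overnight. Exposed for 48 h to six 10-fold dilutions (top final 10 μM), with a time-zero plate read at dosing. CellTiter-Blue (0.125 mg/mL) for 2–4 h, fluorescence 560/590 nm, triplicate curves.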

SNB-75 = assay: Antiproliferative activity against human SNB75 cells assessed as reduction in cell viability after 48 hrs by CellTiter-Blue assay; assay type: functional; conditions: SNB-75, 48 h, read-out: LC50 (the source's name); outline: as §2
SK-MEL-28 = assay: Antiproliferative activity against human SK-MEL-28 cells assessed as reduction in cell viability after 48 hrs by CellTiter-Blue assay; assay type: functional; conditions: SK-MEL-28, 48 h, read-out: LC50 (the source's name); outline: as §1
SK-MEL-5 = assay: Antiproliferative activity against human SK-MEL-5 cells assessed as reduction in cell viability after 48 hrs by CellTiter-Blue assay; assay type: functional; conditions: SK-MEL-5, 48 h, read-out: LC50 (the source's name); outline: as §1
RXF 393 = assay: Antiproliferative activity against human RXF393 cells assessed as reduction in cell viability after 48 hrs by CellTiter-Blue assay; assay type: functional; conditions: RXF 393, 48 h, read-out: LC50 (the source's name); outline: as §1
MCF7 = assay: Antiproliferative activity against human MCF7 cells assessed as reduction in cell viability after 48 hrs by CellTiter-Blue assay; assay type: functional; conditions: MCF7, 48 h, read-out: LC50 (the source's name); outline: as §1
T47D = assay: Antiproliferative activity against human T47D cells assessed as reduction in cell viability after 48 hrs by CellTiter-Blue assay; assay type: functional; conditions: read-out: LC50 (the source's name); outline: as §2
MDA-MB-468 = assay: Antiproliferative activity against human MDA-MB-468 cells assessed as reduction in cell viability after 48 hrs by CellTiter-Blue assay; assay type: functional; conditions: MDA-MB-468, 48 h, read-out: LC50 (the source's name); outline: as §1
U-937 = assay: Antiproliferative activity agaisnt p53 null human U937 cells at 10 uM after 48 hrs by CellTiter-blue assay; assay type: functional, cell-based
MV4-11 [1] = assay: Induction of apoptosis in human MV4-11 cells harboring wild type p53/FLT3-ITD mutant assessed as cleavage of pro-caspase 3 at 50 to 200 nM after 24 hrs by Western blot analysis; assay type: functional, cell-based
Outline: (§3)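 Cells (1,500,000 per well) grown 12 h, then drug-treated as specified. Lysed in RIPA buffer, sonicated, centrifuged, protein normalized by BCA. Run on 4–12% Bis-Tris gels in MES, transferred, probed overnight at 4 °C with primary antibodies at 1/1000. Actin served as reference for LC3-II quantitation.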

MV4-11 [2] = assay: Induction of apoptosis in human MV4-11 cells harboring wild type p53/FLT3-ITD mutant assessed as c-FLIP degradation at 50 to 200 nM after 24 hrs by Western blot analysis; assay type: functional, cell-based; outline: as §3
MV4-11 [3] = assay: Induction of apoptosis in human MV4-11 cells harboring wild type p53/FLT3-ITD mutant assessed as XIAP degradation at 50 to 200 nM after 24 hrs by Western blot analysis; assay type: functional, cell-based; outline: as §3
MV4-11 [4] = assay: Induction of autophagy in human MV4-11 cells harboring wild type p53/FLT3-ITD mutant assessed as LC-3 degradation at 50 to 200 nM after 24 hrs by Western blot analysis; assay type: functional, cell-based; outline: as §3
MV4-11 [5] = assay: Down regulation of MDM2 expression in human MV4-11 cells harboring wild type p53/FLT3-ITD mutant at 50 to 200 nM after 24 hrs by Western blot analysis; assay type: functional, cell-based; outline: as §3
MV4-11 [6] = assay: Inhibition of autophagy in human MV4-11 cells assessed as cell death at 200 nM after 24 hrs in presence of 5 uM of chloroquine by CellTiter-blue dye based spectrophotometric analysis; assay type: functional
Outline: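 MV4-11 cells grown 12 h, then given 200 nM test agent alone or with z-VAD, chloroquine (5 μM) or wortmannin (100 nM) for 24 h. Viability by CellTiter-Blue (0.125 mg/mL, 2–4 h), resorufin fluorescence 560/590 nm, compared with t = 0 wells; n = 3.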

[7] = Cmax in CD1 mouse at 20 mg/kg, po via gavage after 24 hrs by LC-MS/MS analysis; assay type: ADME, organism-based; set-up: dose 20 mg/kg, route oral; conditions: in vivo
Outline: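 Male CD-1 mice, fasted overnight, 3 per route; compound in PBS with 5% DMSO, iv bolus 5 mg/kg or oral gavage 20 mg/kg. Blood sampled at 5, 15, 30 min and 1–24 h. Plasma protein-precipitated with acetonitrile plus internal standard, quantified by LC-MS/MS (MRM). AUC by linear trapezoidal method; parameters by non-compartmental analysis.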

[8] = Oral bioavailability in CD1 mouse at 20 mg/kg dosed via gavage after 24 hrs by LC-MS/MS analysis; assay type: ADME, organism-based; conditions: in vivo
Outline: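 Male CD-1 mice (n = 3) were fasted overnight and given compound in PBS with 5% DMSO, 5 mg/kg iv bolus or 20 mg/kg by gavage. Blood was sampled from 5 min to 24 h. Plasma was protein-precipitated with acetonitrile containing internal standard and quantified by LC-MS/MS (MRM). AUC was calculated by the linear trapezoidal method and parameters by non-compartmental analysis.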

Histone deacetylase 8, sequence (Q9BY41 whole entry): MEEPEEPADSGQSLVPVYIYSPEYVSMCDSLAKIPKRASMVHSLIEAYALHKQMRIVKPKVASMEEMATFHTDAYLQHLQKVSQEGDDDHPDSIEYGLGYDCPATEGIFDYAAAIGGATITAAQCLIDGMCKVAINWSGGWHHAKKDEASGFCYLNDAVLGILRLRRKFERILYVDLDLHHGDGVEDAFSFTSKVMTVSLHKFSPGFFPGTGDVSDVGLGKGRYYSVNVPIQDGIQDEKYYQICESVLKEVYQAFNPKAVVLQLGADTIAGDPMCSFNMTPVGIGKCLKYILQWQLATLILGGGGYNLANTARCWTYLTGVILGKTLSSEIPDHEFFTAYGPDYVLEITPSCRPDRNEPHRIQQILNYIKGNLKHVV

CCCNNC(=O)/C=C/c1ccc(CNCCc2c(C)[nH]c3ccccc23)cc1.O=C(O)C(F)(F)F
IC50 (Histone deacetylase 8): 1.76 µM
inhibition (Trypsin (Homo sapiens)): inactive
CC50 (HL-60(TB)): > 10 µM
CC50 (NCI-H226): 0.46 µM
CC50 (HCT-15): > 10 µM
CC50 (SW-620): > 10 µM
CC50 (SNB-75): > 10 µM
CC50 (SK-MEL-28): 0.893 µM
CC50 (SK-MEL-5): > 10 µM
CC50 (RXF 393): 0.666 µM
CC50 (MCF7): > 10 µM
CC50 (T47D): > 10 µM
CC50 (MDA-MB-468): > 10 µM
Activity (U-937): Active
Activity (MV4-11 [1]): Active
Activity (MV4-11 [2]): Active
Activity (MV4-11 [3]): Active
Activity (MV4-11 [4]): Active
Activity (MV4-11 [5]): Active
inhibition (MV4-11 [6]): inactive
Cmax [7]: 45.1 ng/mL
F [8]: 19.8%
